Results collected from several papers.
Each line is one published result; the experiments were not run side by side.
Kir1 channel protein: Kir1 channel protein (Aedes aegypti, UniProt L0EQS9)
MMP14: Matrix metalloproteinase-14 (MMP14, Homo sapiens, UniProt P50281)

O=[N+]([O-])c1ccc(N2CCN(S(=O)(=O)c3ccc(F)cc3)CC2)cc1NCc1ccncc1 — IC50 (Kir1 channel protein; ion flux, inhibitor): 390 nM
CC(C)(C)c1cc(Cc2cc(C(C)(C)C)c(O)c(C(C)(C)C)c2)cc(C(C)(C)C)c1O — IC50 (Sarcoplasmic/endoplasmic reticulum calcium ATPase 1 (ATP2A1, Oryctolagus cuniculus, UniProt P04191); ATPase activity, inhibitor, absorbance; pH 7.3): 17000 nM
O=C(Oc1nsnc1N1CCC2CCCCC2C1)N1CCCCC1 (stereo not drawn) — IC50 (Monoacylglycerol lipase ABHD6 (ABHD6, Homo sapiens, UniProt Q9BV23); enzyme activity, inhibitor, fluorescence; lysate): 560 nM
CSc1ccc(/C=C2/C(C)=C(CC(=O)O)c3cc(F)ccc32)cc1 — IC50 (Dual 3',5'-cyclic-AMP and -GMP phosphodiesterase 11A (PDE11A, Homo sapiens, UniProt Q9HCR9); enzyme activity, inhibitor): > 100000 nM
Cc1cc(O)cc(C)c1C[C@H](NC(=O)[C@@H]1CCCN1C(=O)[C@H](CCCNC(=N)N)NC(=O)[C@H](CCCNC(=N)N)N(C)C(=O)[C@@H](CCC(N)=O)NC(=O)[C@@H](CCC(N)=O)NC(=O)[C@@H](CCC(N)=O)NC(=O)[C@H](Cc1cn(CCNC(=O)[C@H](CC(C)C)NC(=O)[C@H](CC(C)C)NC(=O)C2OC2C(=O)O)nn1)NC(=O)CN1CCN(CC(=O)O)CCN(CC(=O)O)CCN(CC(=O)O)CC1)C(=O)N[C@H](C(=O)N[C@@H](CC(C)C)C(=O)O)C(C)(C)C (mixture of isomers) — IC50 (Neurotensin receptor type 1 (NTSR1, Homo sapiens, UniProt P30989); ligand displacement, radioligand): 92 nM
O=[N+]([O-])c1ccc(N2CCN(S(=O)(=O)c3ccc(F)cc3)CC2)cc1NCc1ccccn1 — IC50 (Kir1 channel protein; ion current, inhibitor, patch clamp): 35.5 nM
COc1ccc(-c2nsc(NC(=O)[C@@H]3C[C@H]3C)c2C)cc1 — IC50 (Metabotropic glutamate receptor 8 (GRM8, Homo sapiens, UniProt O00222); calcium signal, antagonist): > 12500 nM
O=S(=O)(c1ccc(Cl)cc1)N1CCN(c2ccnc(NCc3ccncc3)c2)CC1 — IC50 (Kir1 channel protein; ion flux, inhibitor): 4000 to 9000 nM
COc1ccc2c(Oc3ccc4c(C(=O)Nc5ccccc5N)cccc4c3)ccnc2c1 — IC50 (RAC-beta serine/threonine-protein kinase (AKT2, Homo sapiens, UniProt P31751); enzyme activity, inhibitor): > 500 nM
COc1cc2c(NC3CCN(C)CC3)nc(N3CCCN(C)CC3)nc2cc1OCCCN(C)C — IC50 (Lysine-specific demethylase 4E (KDM4E, Homo sapiens, UniProt B2RXH2); enzyme activity, inhibitor): > 57000 nM
Cn1nc(C(=O)NCc2ccc(C(=O)O)cc2)cc1-c1ccc2[nH]c(-c3ccncc3)cc2c1 — IC50 (MMP14; enzyme activity, inhibitor): > 20000 nM
O=[N+]([O-])c1ccc(N2CCN(S(=O)(=O)c3ccc(F)cc3)CC2)cc1NCc1ccco1 — IC50 (Kir1 channel protein; ion flux, inhibitor): 1290 nM
Cc1cnc(-c2ccc(-c3ccc(NC(=O)Nc4c(F)cc(F)cc4F)cc3F)c3c2C(=O)NC3)[nH]1 — IC50 (Mitogen-activated protein kinase kinase kinase 19 (MAP3K19, Homo sapiens, UniProt Q56UN5); enzyme activity, inhibitor): 17.3 nM
Cc1noc(-c2cc3cc(-c4nc(C(=O)NCc5ccc(=O)[nH]c5)[nH]c4C)ccc3[nH]2)n1 — IC50 (MMP14; enzyme activity, inhibitor): > 24000 nM
COc1ccc(F)cc1C(=O)NCc1ccc(-c2nn([C@@H](C)C(F)(F)F)c(N)c2C(N)=O)cc1 — IC50 (Tyrosine-protein kinase BTK (BTK, Homo sapiens, UniProt Q06187, C481T); phosphorylation in cells, inhibitor): 7.1 nM
C=CC(=O)Nc1cc(Nc2nccc(Nc3cc(Cl)c(F)cc3C(C)(C)O)n2)c(OC)cc1N1CC[C@@H](N(C)C)C1 — IC50 (Tyrosine-protein kinase BTK (BTK, Homo sapiens, UniProt Q06187); enzyme activity, inhibitor; with preincubation): 213 nM
O=[N+]([O-])c1ccc(N2CCN(S(=O)(=O)c3ccc(F)cc3)CC2)cc1NCc1cccnc1 — IC50 (Kir1 channel protein; ion flux, inhibitor): 470 nM
Cc1noc(-c2cc3cc(-c4nc(C(=O)NCc5ccncc5)[nH]c4C)ccc3[nH]2)n1 — IC50 (MMP14; enzyme activity, inhibitor): > 20000 nM
